# Assays:
# [1] = Cytotoxicity against human MT4 cells after 96 hrs by MTT assay; type: cell-based
# Outline: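 Serial compound dilutions (from DMSO stocks at […]) are added, then cells are held 96 h at 37 °C in humidified 5% CO2. Viability is read by MTT. The value is the concentration reducing proliferation by 50%, as the mean of three independent determinations, run in parallel with the antiviral assays.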
# [2] = test system: Human immunodeficiency virus 1; test: Antiviral activity against wild type HIV1 3B infected in human MT4 cells assessed as inhibition of virus-induced cytopathogenicity after 4 days by MTT assay; type: functional, organism-based; conditions: Human immunodeficiency virus 1, 3B, MT4, 96 h
# Outline: (§1)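 MT-4 cells grown at 37 °C, 5% CO2 in RPMI-1640 with 10% FCS, penicillin and streptomycin. Compounds taken up in DMSO at […] (stock), then diluted in medium. 1 × 10^4 cells per well with serial compound dilutions, then HIV-1 inoculum sized to give complete cytopathogenicity by day 4. Viability read by MTT. […] Mean of three independent determinations.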
# [3] = test system: Human immunodeficiency virus 1; test: Antiviral activity against efavirenz-resistant HIV1 harboring RT 100I, 103R, 179D, 225H mutant infected in human MT4 cells assessed as inhibition of virus-induced cytopathogenicity after 4 days by MTT assay; type: functional, organism-based; conditions: Human immunodeficiency virus 1, MT4; outline: as §1
# [4] = test system: Human immunodeficiency virus 1; test: Antiviral activity against […] HIV1 harboring Y181C mutant infected in human MT4 cells assessed as inhibition of virus-induced cytopathogenicity after 4 days by MTT assay; type: functional, organism-based; conditions: Human immunodeficiency virus 1, MT4, 96 h; outline: as §1
# [5] = test system: Human immunodeficiency virus 1; test: Antiviral activity against […] HIV1 harboring 103N, 181C mutant infected in human MT4 cells assessed as inhibition of virus-induced cytopathogenicity after 4 days by MTT assay; type: functional, organism-based; conditions: Human immunodeficiency virus 1, MT4, 96 h; outline: as §1
# [6] = test system: Human immunodeficiency virus 1; test: Antiviral activity against zidovudine-resistant HIV1 harboring RT 67N, 70R, 215F, 219Q mutant infected in human MT4 cells assessed as inhibition of virus-induced cytopathogenicity after 4 days by MTT assay; type: functional, organism-based; conditions: Human immunodeficiency virus 1, MT4, 96 h; outline: as §1
# [7] = test system: Human immunodeficiency virus 1; test: Antiviral activity against MDR-resistant HIV1 harboring 41L, 74V, 106A, 215Y mutant infected in human MT4 cells assessed as inhibition of virus-induced cytopathogenicity after 4 days by MTT assay; type: functional, organism-based; conditions: Human immunodeficiency virus 1, MT4, 96 h; outline: as §1
# [8] = test system: Human immunodeficiency virus 1; test: Antiviral activity against saquinavir-resistant HIV1 infected in human MT4 cells assessed as inhibition of virus-induced cytopathogenicity after 4 days by MTT assay; type: functional, organism-based; conditions: Human immunodeficiency virus 1, MT4, 96 h; outline: as §1
# [9] = test system: Human immunodeficiency virus 1; test: Ratio of EC50 for efavirenz-resistant HIV1 harboring RT 100I, 103R, 179D, 225H mutant to EC50 for wild type HIV1 3B; type: functional
# [10] = test system: Human immunodeficiency virus 1; test: Ratio of EC50 for zidovudine-resistant HIV1 harboring RT 67N, 70R, 215F, 219Q mutant to EC50 for wild type HIV1 3B; type: functional
# [11] = test system: Human immunodeficiency virus 1; test: Ratio of EC50 for MDR-resistant HIV1 harboring 41L, 74V, 106A, 215Y mutant to EC50 for wild type HIV1 3B; type: functional
# [12] = test system: Human immunodeficiency virus 1; test: Ratio of EC50 for saquinavir-resistant HIV1 to EC50 for wild type HIV1 3B; type: functional
# [13] = test system: Human immunodeficiency virus 1; test: Antiviral activity against 6-[(3,5-Dimethylphenyl)fluoromethyl]-5-ethyl-1-{[[4-(3-hydroxyprop-1-ynyl)benzyl]oxy]methyl}pyrimidine-2,4(1H,3H)-dione-resistant HIV1 harboring RT 106I, 181C mutant infected in human MT4 cells assessed as inhibition of virus-induced cytopathogenicity after 4 days by MTT assay; type: functional, organism-based; conditions: Human immunodeficiency virus 1, MT4; outline: as §1
# [14] = test system: Human immunodeficiency virus 1; test: Antiviral activity against MC1220-resistant HIV1 harboring RT 100I, 179D, 181C mutant infected in human MT4 cells assessed as inhibition of virus-induced cytopathogenicity after 4 days by MTT assay; type: functional, organism-based; conditions: Human immunodeficiency virus 1, MT4, 96 h; outline: as §1
# [15] = test system: Human immunodeficiency virus 1; test: Antiviral activity against TMC120-resistant HIV1 harboring RT 100I, 138G mutant infected in human MT4 cells assessed as inhibition of virus-induced cytopathogenicity after 4 days by MTT assay; type: functional, organism-based; conditions: Human immunodeficiency virus 1, MT4, 96 h; outline: as §1
# [16] = test system: Human immunodeficiency virus 1; test: Antiviral activity against TMC125-resistant HIV1 harboring RT 109M, 138K, 190E mutant infected in human MT4 cells assessed as inhibition of virus-induced cytopathogenicity after 4 days by MTT assay; type: functional, organism-based; conditions: Human immunodeficiency virus 1, MT4, 96 h; outline: as §1
# [17] = Cytotoxicity against human MT4 cells after 40 days by MTT assay; type: cell-based
# Outline: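 Mock-infected MT-4 cells at 1 × 10^5 cells/mL, 37 °C, with various compound concentrations for 40 days. One-tenth of the culture is moved every 3−4 days into fresh drug-containing medium at low density to keep growth exponential. Viability is read by MTT at each passage. The value is the maximum concentration still allowing exponential proliferation, as the mean of three determinations.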
# [18] = test system: Human immunodeficiency virus 1; test: Antiviral activity against HIV1 infected in human MT4 cells assessed as lowest compound concentration required to irreversibly knock out vial multiplication treated by chronic treatment measured after 40 days by MTT assay; type: functional
# Outline: (§2)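 HIV-1-infected MT-4 cells at high MOI (5−10 CCID50/cell) in 40-day assays. Compound is given continuously (chronic), for only the first 4 h after infection, or for 4 h immediately before infection. Cells are resuspended at 10^5 cells/mL every 4 days. The value is the lowest concentration that irreversibly knocks out HIV-1 multiplication, as the mean of three independent determinations.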
# [19] = test system: Human immunodeficiency virus 1; test: Antiviral activity against HIV1 infected in human MT4 cells assessed as lowest compound concentration required to irreversibly knock out vial multiplication treated 4 hrs after infection measured after 40 days by MTT assay; type: functional; outline: as §2
# [20] = test system: Human immunodeficiency virus 1; test: Antiviral activity against HIV1 infected in human MT4 cells assessed as lowest compound concentration required to irreversibly knock out vial multiplication treated 4 hrs before infection measured after 40 days by MTT assay; type: functional; outline: as §2
# [21] = test system: Human immunodeficiency virus 1; test: Ratio of MC1220 EC50 to compound EC50 for HIV1 MP634 infected in human cells
# [22] = test system: Human immunodeficiency virus 1; test: Antiviral activity against HIV1 MP1308 infected in human dendritic cells assessed as inhibition of p24; conditions: Human immunodeficiency virus 1, MP1308, dendritic cells
# [23] = test system: Human immunodeficiency virus 1; test: Antiviral activity against HIV1 MP1033 infected in human dendritic cells assessed as inhibition of p24; conditions: Human immunodeficiency virus 1, MP1033, dendritic cells
# [24] = test system: Human immunodeficiency virus 1; test: Antiviral activity against HIV1 W5269 infected in human dendritic cells assessed as inhibition of p24 production; conditions: Human immunodeficiency virus 1, W5269, dendritic cells
# [25] = test system: Human immunodeficiency virus 1; test: Antiviral activity against HIV1 MP582 infected in human dendritic cells assessed as inhibition of p24 production; conditions: Human immunodeficiency virus 1, MP582, dendritic cells
# [26] = test system: Human immunodeficiency virus 1; test: Antiviral activity against HIV1 CRF01 infected in human dendritic cells assessed as inhibition of p24 in supernatants; conditions: Human immunodeficiency virus 1, CRF01, dendritic cells
# [27] = test system: Human immunodeficiency virus 1; test: Antiviral activity against HIV1 CRF02 infected in human dendritic cells assessed as inhibition of p24 in supernatants; conditions: Human immunodeficiency virus 1, CRF02, dendritic cells
# [28] = test system: Human immunodeficiency virus 1; test: Antiviral activity against HIV1 MP634 infected in human dendritic cells assessed as inhibition of p24 in supernatants; conditions: Human immunodeficiency virus 1, MP634, dendritic cells
# [29] = test system: Human immunodeficiency virus 1; test: Antiviral activity against HIV1 MP411 infected in human dendritic cells assessed as inhibition of p24 in supernatants; conditions: Human immunodeficiency virus 1, MP411, dendritic cells
# [30] = test system: Human immunodeficiency virus 1; test: Antiviral activity against NRTI-resistant HIV1 MP1315 infected in human dendritic cells assessed as inhibition of p24 in supernatants; conditions: Human immunodeficiency virus 1, MP1315, dendritic cells
compound,measurement,setting,value
CCc1c(C(F)c2cc(C)cc(C)c2)n(COCc2ccc(C#CCO)cc2)c(=O)[nH]c1=O (stereo not given),CC50 at 96 h,[1],37000 nM
same,EC50,[2],6 nM
same,EC50,[3],100 nM
same,EC50,[4],40 nM
same,EC50,[5],300 nM
same,EC50,[6],10 nM
same,EC50,[7],20 nM
same,EC50,[8],20 nM
same,Ratio EC50,[9],>10
same,Ratio EC50,[10],1.7
same,Ratio EC50,[11],3.3
same,Ratio EC50,[12],3.3
same,EC50,[13],2000 nM
same,EC50,[14],40 nM
same,EC50,[15],10 nM
same,EC50,[16],900 nM
same,MNTC at 960 h,[17],10 µM
same,Activity,[18],0.5 µM
same,Activity,[19],>20 µM
same,Activity,[20],>20 µM
same,Ratio EC50,[21],10
same,EC99,[22],0.01 µM
same,EC99,[23],0.01 µM
same,EC99,[24],0.01 µM
same,EC99,[25],0.01 µM
same,EC99,[26],0.01 µM
same,EC99,[27],0.1 µM
same,EC99,[28],0.01 µM
same,EC99,[29],0.01 µM
same,EC99,[30],0.0001 µM

# — ChEMBL document CHEMBL3297699, “Synthesis of novel fluoro analogues of MKC442 as microbicides” (J Med Chem, 2014)
